Published values gathered from unrelated publications.
Compare with care: the assays were run in different laboratories.
PPARA: Peroxisome proliferator-activated receptor alpha (PPARA, Homo sapiens, UniProt Q07869)
Tumor necrosis factor receptor superfamily member 9: Tumor necrosis factor receptor superfamily member 9 (Homo sapiens, UniProt Q07011)
gag-pol integrase: Gag-Pol polyprotein, integrase (gag-pol, Human immunodeficiency virus 1, UniProt P12497)

SMILES	target	test	test system	setting	measurement	value
c1ccc(-c2ncc(CN3CCN(c4ncccn4)CC3)[nH]2)cc1	D(2) dopamine receptor (Drd2, Rattus norvegicus, UniProt P61169)	ligand displacement, radioligand		cell membranes	Ki	817 nM
[Cd+2]	Protein phosphatase 1A (PPM1A, Homo sapiens, UniProt P35813, D38A)	enzyme activity, inhibitor, absorbance		pH 8	Ki	390 nM
O=C(O)C(F)(F)C(F)(F)C(F)(F)C(F)(F)C(F)(F)C(F)(F)F	PPARA	reporter gene, agonist, luciferase			EC50	45000 nM
CC(C)C[C@H](NC(=O)[C@H](Cc1ccccc1)NC(=O)[C@H](Cc1ccc(O)cc1)NC(=O)CNC(=O)[C@H](CCCCN)NC(=O)[C@H](CO)NC(=O)[C@H](CCC(N)=O)NC(=O)CNC(=O)[C@@H](NC(=O)[C@H](CO)NC(=O)[C@@H]1CCCN1C(=O)[C@H](CO)NC(=O)[C@H](CCC(N)=O)NC(=O)[C@H](Cc1ccc(O)cc1)NC(=O)[C@H](CCC(=O)O)NC(=O)[C@H](C)NC(=O)[C@H](CCCCN)NC(=O)[C@@H](N)Cc1ccccc1)C(C)C)C(=O)N[C@@H](Cc1ccccc1)C(=O)N[C@@H](CCCNC(=N)N)C(=O)N1CCC[C@H]1C(=O)N[C@@H](CCCNC(=N)N)C(=O)N[C@@H](CC(N)=O)C(N)=O	Neuromedin-U receptor 2 (NMUR2, Homo sapiens, UniProt Q9GZQ4)	inositol phosphate, agonist			EC50	0.24 nM
O=S(=O)(O)C(F)(F)C(F)(F)C(F)(F)C(F)(F)C(F)(F)C(F)(F)C(F)(F)C(F)(F)F	PPARA	reporter gene, agonist, luciferase			EC50	24000 nM
O=C(O)CCC(c1ccccc1)(c1ccccc1)c1ccccc1	Kinesin-like protein KIF11 (KIF11, Homo sapiens, UniProt P52732)	ATPase activity, inhibitor			IC50	> 28000 nM
Cc1c(Cc2ccc(C(F)(F)F)nc2)c[nH]c1C(=O)NC(C)c1cn[nH]c1 (stereo not drawn)	Cytochrome P450 2D6 (CYP2D6, Homo sapiens, UniProt P10635)	enzyme activity, inhibitor	human, liver microsomes		IC50	750 nM
CCCC[C@@H]1NC(=O)[C@H](Cc2ccc(O)cc2)NC(=O)[C@@H]2CCCN2C(=O)[C@H](CC(=O)O)NC(=O)[C@H](C)NC(=O)[C@H](Cc2ccccc2)NC(=O)[C@@H]2CSCCC(=O)N3CN(CN(C3)C(=O)CCSC[C@@H](C(=O)N[C@@H](C)C(N)=O)NC1=O)C(=O)CCSC[C@H](NC(C)=O)C(=O)N[C@@H](CC(C)(C)C)C(=O)N1CCC[C@H]1C(=O)N[C@@H](CCC(=O)O)C(=O)N[C@H](CCCCNC(=O)CCc1cn(CCOCCOCCOCCOCCOCCC(=O)NCCCC[C@H]3NC(=O)[C@H](Cc4cccc5ccccc45)NC(=O)[C@@H]4CCCN4C(=O)CCSCCC(=O)N4CN5CN(C4)C(=O)CCSC[C@H](NC3=O)C(=O)N[C@@H](CCSC)C(=O)N[C@@H](CCCCNC(=N)N)C(=O)N[C@@H](CC(=O)O)C(=O)N[C@@H](Cc3c[nH]c4ccccc34)C(=O)N[C@@H](CO)C(=O)N[C@@H]([C@@H](C)O)C(=O)N3CCC[C@H]3C(=O)N3C[C@H](O)C[C@H]3C(=O)N[C@@H](Cc3c[nH]c4ccccc34)C(=O)N[C@H](C(N)=O)CSCCC5=O)nn1)C(=O)N1CCC[C@H]1C(=O)N[C@@H](Cc1ccc(O)cc1)C(=O)N2	Tumor necrosis factor receptor superfamily member 9	binding, SPR			Kd	3.2 nM
CC(=O)N[C@@H](CC(C)C)C(=O)N[C@@H](CC(C)C)C(=O)N[C@@H](CC(C)C)C(=O)N[C@@H](CCCN=C(N)N)C(=O)N[C@H](C(=O)N[C@@H](CCCCN)C(=O)N[C@@H](CCCN=C(N)N)C(N)=O)C(C)C	Neuroendocrine convertase 2 (Homo sapiens, UniProt P16519)	enzyme activity, inhibitor			Ki	500 nM
Cc1cc(SCc2sc(-c3ccc(C(F)(F)F)c(F)c3)nc2C)ccc1OCC(=O)O	PPARA	reporter gene, antagonist, luciferase			IC50	37400 nM
O=C(O)[C@H](Cc1ccc2ccccc2c1)NC(=O)C1(c2ccc3ccccc3c2)CCN(CCC(F)(F)F)CC1	gag-pol integrase	enzyme activity, inhibitor, TR-FRET			IC50	180000 nM
CCCC[C@@H]1NC(=O)[C@H](Cc2ccc(O)cc2)NC(=O)[C@@H]2CCCN2C(=O)[C@H](CC(N)=O)NC(=O)[C@H](C)NC(=O)[C@H](Cc2ccccc2)NC(=O)[C@@H]2CSCCC(=O)N3CN(CN(C3)C(=O)CCSC[C@H](NC(C)=O)C(=O)N[C@@H](CC(C)(C)C)C(=O)N3CCC[C@H]3C(=O)N[C@@H](CCC(=O)O)C(=O)N[C@H](CCCCNC(=O)CCc3cn(CCOCCOCCOCCOCCOCCC(=O)N[C@H]4CSCCC(=O)N5CN6CN(C5)C(=O)CCSC[C@H](NC(=O)[C@@H](CC(=O)O)NC(=O)[C@H](Cc5cccc7ccccc57)NC(=O)[C@@H]5CCCN5C4=O)C(=O)N[C@@H](CCSC)C(=O)N[C@@H](CCCCNC(=N)N)C(=O)N[C@@H](CC(=O)O)C(=O)N[C@@H](Cc4c[nH]c5ccccc45)C(=O)N[C@@H](CO)C(=O)N[C@@H]([C@@H](C)O)C(=O)N4CCC[C@H]4C(=O)N4C[C@H](O)C[C@H]4C(=O)N[C@@H](Cc4c[nH]c5ccccc45)C(=O)N[C@H](C(N)=O)CSCCC6=O)nn3)C(=O)N3CCC[C@H]3C(=O)N[C@@H](Cc3ccc(O)cc3)C(=O)N2)C(=O)CCSC[C@@H](C(N)=O)NC1=O	Tumor necrosis factor receptor superfamily member 9	binding, SPR			Kd	878 nM
CC[C@H](C)[C@H](NC(=O)[C@H](CCCNC(=N)N)NC(=O)[C@H](CC(C)C)NC(=O)[C@@H](N)Cc1ccccc1)C(=O)N[C@@H](CCCNC(=N)N)C(=O)N1CCC[C@H]1C(=O)N[C@@H](CCCCN)C(=O)O	Alpha-1B adrenergic receptor (ADRA1B, Homo sapiens, UniProt P35368)	cell-free assay, radioligand			Ki	6900 nM
O=C(O)[C@H](Cc1ccccc1)NC(=O)C1(c2ccc3ccccc3c2)CCN(Cc2ccccc2)CC1	gag-pol integrase	enzyme activity, inhibitor, TR-FRET			IC50	353000 nM
CCCC[C@@H]1NC(=O)[C@H](Cc2ccc(O)cc2)NC(=O)[C@@H]2CCCN2C(=O)[C@H](CC(=O)O)NC(=O)[C@H](C)NC(=O)[C@H](Cc2ccccc2)NC(=O)[C@@H]2CSCCC(=O)N3CN(CN(C3)C(=O)CCSC[C@@H](C(=O)N[C@@H](C)C(N)=O)NC1=O)C(=O)CCSC[C@H](NC(C)=O)C(=O)N[C@@H](CC(C)(C)C)C(=O)N1CCC[C@H]1C(=O)N[C@@H](CCC(=O)O)C(=O)N[C@H](CCCCNC(=O)CCc1cn(CCOCCOCCOCCOCCOCCC(=O)NCCCC[C@H]3NC(=O)[C@H](Cc4cccc5ccccc45)NC(=O)[C@@H]4CCCN4C(=O)[C@@H](NC(C)=O)CSCCC(=O)N4CN5CN(C4)C(=O)CCSC[C@H](NC3=O)C(=O)N[C@@H](CCSC)C(=O)N[C@@H](CCCCNC(=N)N)C(=O)N[C@@H](CCC(=O)O)C(=O)N[C@@H](Cc3c[nH]c4ccccc34)C(=O)N[C@@H](CO)C(=O)N[C@@H]([C@@H](C)O)C(=O)N3CCC[C@H]3C(=O)N3C[C@H](O)C[C@H]3C(=O)N[C@@H](Cc3c[nH]c4ccccc34)C(=O)N[C@H](C(N)=O)CSCCC5=O)nn1)C(=O)N1CCC[C@H]1C(=O)N[C@@H](Cc1ccc(O)cc1)C(=O)N2	Tumor necrosis factor receptor superfamily member 9	binding, SPR			Kd	7.2 nM
